# In PubChem BioAssay AID588553 (Broad Institute, 2011):
# Target: Scavenger receptor class B member 1 (Mus musculus) (UniProt Q61009)
# Assay: SR-BI-mediated DiI-HDL uptake inhibitors, dose response, ldlA[mSR-BI] CHO cells, powder samples, set 3 (AID 588553)
# Details: DiI-HDL uptake fluorescence, 3 h
# Outline: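 assay system = ldlA[mSR-BI] CHO cells | buffer or medium = F12 medium with BSA and HEPES | reagent = DiI-HDL at 10 µg/mL | timing = 3 h at 37 °C | signal = fluorescence, ex 550 nm, em 595 nm | control set = DMSO neutral control, BLT-1 positive control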
# Chain of Scavenger receptor class B member 1 (Mus musculus) (Q61009 whole entry, looked up): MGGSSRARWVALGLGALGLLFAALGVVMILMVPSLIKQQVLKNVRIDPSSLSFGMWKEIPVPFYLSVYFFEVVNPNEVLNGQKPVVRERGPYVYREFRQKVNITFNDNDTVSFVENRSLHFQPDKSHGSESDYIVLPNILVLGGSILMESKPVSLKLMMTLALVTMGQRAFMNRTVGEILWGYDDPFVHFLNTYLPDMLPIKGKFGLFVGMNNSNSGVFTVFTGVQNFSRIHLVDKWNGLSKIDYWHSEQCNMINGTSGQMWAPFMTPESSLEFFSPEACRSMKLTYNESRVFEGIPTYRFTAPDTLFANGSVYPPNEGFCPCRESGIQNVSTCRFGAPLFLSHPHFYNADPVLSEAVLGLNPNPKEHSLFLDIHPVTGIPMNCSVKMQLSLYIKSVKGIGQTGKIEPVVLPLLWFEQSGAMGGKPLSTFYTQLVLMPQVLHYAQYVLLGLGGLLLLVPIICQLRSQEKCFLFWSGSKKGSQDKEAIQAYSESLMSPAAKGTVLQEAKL
row,AC50 [nM],SMILES
1,< 15,COCC(=O)N1CCc2cc(-c3csc(NC(=O)c4cc(OC)cc(OC)c4)n3)ccc21
2,26.9,COC(=O)N1CCc2cc(-c3csc(NC(=O)c4cc(OC)cc(OC)c4)n3)ccc21
3,< 15,COc1cc(OC)cc(C(=O)Nc2nc(-c3ccc4c(c3)CCN4C(=O)CN(C)C)cs2)c1
4,< 15,CCNC(=O)N1CCc2cc(-c3csc(NC(=O)c4cc(OC)cc(OC)c4)n3)ccc21
5,113,COc1cc(OC)cc(C(=O)Nc2nc(-c3ccc4c(c3)CCN4)cs2)c1
6,17.4,COc1cc(OC)cc(C(=O)Nc2nc(-c3ccc4c(c3)CCN4C(C)=O)cs2)c1
7,89.5,CCCN1CCc2cc(-c3csc(NC(=O)c4cc(OC)cc(OC)c4)n3)ccc21
8,< 15,COc1cc(OC)cc(C(=O)Nc2nc(-c3ccc4c(c3)CCN4C(=O)OC(C)(C)C)cs2)c1
9,228,COc1cc(OC)cc(C(=O)Nc2nc(-c3ccc4[nH]ccc4c3)cs2)c1
10,52.9,CCC(=O)N1CCc2cc(-c3csc(NC(=O)c4cc(OC)cc(OC)c4)n3)ccc21

# More lines, now with the values behind:
row,SMILES,AC50 [nM]
1,O=C(CN(C(=O)Cn1nnc(-c2ccc3c(c2)OC(F)(F)O3)n1)C1CCCCC1)NC1CCCC1,65.3
2,CCC(=O)N1CCc2cc(-c3csc(NC(=O)c4cc5cccnc5o4)n3)ccc21,141
3,O=C(CN(C(=O)Cn1nnc(-c2ccc3c(c2)OCO3)n1)C1CCCCC1)NC1CCCC1,< 15
4,CC(C(=O)NC1CCCC1)N(C(=O)Cn1nnc(-c2ccc3c(c2)OCO3)n1)C1CCOCC1 (configuration not stated),836
5,CCC(=O)Nc1ccc(-c2csc(NC(=O)c3ccco3)n2)cc1,2010
6,CCC(=O)N1CCc2cc(-c3csc(NC(=O)c4ccco4)n3)ccc21,58.7
7,CCC(=O)N1CCc2cc(-c3csc(NC(=O)c4cc(OC)c(OC)c(OC)c4)n3)ccc21,< 15
8,CC(C(=O)NC1CCCC1)N(C(=O)Cn1nnc(-c2ccc(Cl)c(Cl)c2)n1)C1CCCCC1 (configuration not stated),108
9,CC(C(=O)NC1CCCC1)N(C(=O)Cn1nnc(-c2ccc3c(c2)OCO3)n1)C1CCCCC1 (configuration not stated),17
10,O=C(Nc1nc(-c2ccc3c(c2)CCN3)cs1)c1ccco1,< 15
11,COc1ccc(-c2nnn(CC(=O)N(CC(=O)NC3CCCC3)C3CCCCC3)n2)cc1OC,< 15
12,CC(C(=O)NC1CCCC1)N(C(=O)Cn1nnc(-c2ccc3c(c2)OC(F)(F)O3)n1)C1CCCCC1 (configuration not stated),225
13,CCC(=O)Nc1ccc(-c2csc(N)n2)cc1,140
14,COc1ccc(-c2nc(CC(=O)N(C3CCCCC3)C(C)C(=O)NC3CCCC3)cs2)cc1OC (configuration not stated),6280
15,CCC(=O)N1CCc2cc(-c3csc(/N=C(/OC)c4cc(OC)cc(OC)c4)n3)ccc21,44.1
16,CCC(=O)Nc1ccc(-c2csc(NC(=O)c3cccc(OC)c3)n2)cc1,44.7
17,CCCCCCC1CCC/C1=N\NC(N)=S (configuration not stated),< 15
18,COc1ccc(-c2cc(CC(=O)N(C3CCCCC3)C(C)C(=O)NC3CCCC3)no2)cc1OC (configuration not stated),15.4
19,CC(C)(C)OC(=O)N1CCc2cc(-c3noc(NC(=O)c4ccco4)n3)ccc21,13900
20,CCC(=O)N1CCc2cc(-c3csc(N(C)C(=O)c4cc(OC)cc(OC)c4)n3)ccc21,180
21,O=C(CN(C(=O)Cn1nnc(-c2ccc(Cl)c(Cl)c2)n1)C1CCCCC1)NC1CCCC1,303
22,CCC(=O)N1CCc2cc(-c3csc(NC(=O)c4cccc(OC(F)(F)F)c4)n3)ccc21,29.2
